In ChEMBL document CHEMBL4049388, “Facile and efficient access to Androsten-17-(1',3',4')-pyrazoles and Androst-17β-(1',3',4')-pyrazoles via Vilsmeier reagents, and their antiproliferative activity evaluation in vitro” (Eur J Med Chem, 2017):

Key:
[1] = Cytotoxicity against human 293T cells assessed as growth inhibition at 10 uM after 72 hrs by SRB assay relative to control; assay type: cell-based; conditions: HEK-293T cells, read-out: GI
How it was run: (§1)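 SRB single-dose screen at 10 μM on 293T, A549, Hela and MCF-7 cells. Results reported as percent inhibitory ratio (mean ± SD).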

A549 [2] = assay: Cytotoxicity against human A549 cells assessed as growth inhibition at 10 uM after 72 hrs by SRB assay relative to control; assay type: functional; conditions: A549, 72 h, read-out: GI; how it was run: as §1
HeLa [3] = assay: Cytotoxicity against human HeLa cells assessed as growth inhibition at 10 uM after 72 hrs by SRB assay relative to control; assay type: functional; conditions: read-out: GI; how it was run: as §1
MCF7 [4] = assay: Cytotoxicity against human MCF7 cells assessed as growth inhibition at 10 uM after 72 hrs by SRB assay relative to control; assay type: functional; conditions: MCF7, 72 h, read-out: GI; how it was run: as §1
HEK-293T = assay: Cytotoxicity against human 293T cells after 72 hrs by SRB assay; assay type: cell-based
How it was run: (§2)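 SRB assay on 293T, A549, Hela and MCF-7 cells, with cisplatin as reference control. IC50 calculated for each compound from triplicate assays.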

A549 [5] = assay: Cytotoxicity against human A549 cells after 72 hrs by SRB assay; assay type: functional, cell-based; conditions: A549, 72 h; how it was run: as §2
HeLa [6] = assay: Cytotoxicity against human HeLa cells after 72 hrs by SRB assay; assay type: functional, cell-based; how it was run: as §2
MCF7 [7] = assay: Cytotoxicity against human MCF7 cells after 72 hrs by SRB assay; assay type: functional, cell-based; conditions: MCF7, 72 h; how it was run: as §2

| Compound | inhibition at 72 h, 10 µM [1] [%] | inhibition of growth at 10 µM (A549 [2]) [%] | inhibition of growth at 10 µM (HeLa [3]) [%] | inhibition of growth at 10 µM (MCF7 [4]) [%] | IC50 (HEK-293T) [µM] | IC50 (A549 [5]) [µM] | IC50 (HeLa [6]) [µM] | IC50 (MCF7 [7]) [µM] |
| --- | --- | --- | --- | --- | --- | --- | --- | --- |
| COc1ccccc1NCc1cn(-c2ccccc2)nc1C1=CC[C@H]2[C@@H]3CC=C4C[C@@H](O)CC[C@]4(C)[C@H]3CC[C@]12C | < 10 | < 10 | < 10 | 18.1 | – | – | – | – |
| CCNCc1cn(-c2ccccc2)nc1[C@H]1CC[C@H]2[C@@H]3CCC4C[C@@H](O)CC[C@]4(C)[C@H]3CC[C@]12C (stereo partly drawn) | 91.2 | 92.4 | 88.4 | 88.9 | 5.29 | 6.35 | 3.28 | 3.92 |
| C[C@]12CC[C@H]3[C@@H](CCC4C[C@@H](O)CC[C@@]43C)[C@@H]1CC[C@@H]2c1nn(-c2ccccc2)cc1CNCc1ccccc1 (stereo partly drawn) | 60.8 | 56.5 | 48.3 | 44.4 | – | – | – | – |
| CCCNCc1cn(-c2ccccc2)nc1C1=CC[C@H]2[C@@H]3CC=C4C[C@@H](O)CC[C@]4(C)[C@H]3CC[C@]12C | 93.7 | 91.2 | 93.5 | 90.7 | 7.25 | 1.57 | 3.61 | 4.29 |
| CCCCNCc1cn(-c2ccccc2)nc1[C@H]1CC[C@H]2[C@@H]3CCC4C[C@@H](O)CC[C@]4(C)[C@H]3CC[C@]12C (stereo partly drawn) | < 10 | < 10 | 29.3 | 21.9 | – | – | – | – |
| CNCc1cn(-c2ccccc2)nc1[C@H]1CC[C@H]2[C@@H]3CCC4C[C@@H](O)CC[C@]4(C)[C@H]3CC[C@]12C (stereo partly drawn) | 79.2 | < 10 | 41.3 | 45.9 | – | – | – | – |
| CCCNCc1cn(-c2ccccc2)nc1[C@H]1CC[C@H]2[C@@H]3CCC4C[C@@H](O)CC[C@]4(C)[C@H]3CC[C@]12C (stereo partly drawn) | 91.9 | 91.5 | 90.3 | 88.6 | 0.62 | 6.02 | 1.98 | 4.84 |
| C[C@]12CC[C@H](O)CC1=CC[C@@H]1[C@@H]2CC[C@]2(C)C(c3nn(-c4ccccc4)cc3CNCc3ccccc3)=CC[C@@H]12 | 50.7 | < 10 | < 10 | 25.4 | – | – | – | – |
| C[C@]12CC[C@H]3[C@@H](CCC4C[C@@H](O)CC[C@@]43C)[C@@H]1CC[C@@H]2c1nn(-c2ccccc2)cc1CNc1ccccc1 (stereo partly drawn) | 12.5 | < 10 | < 10 | 16.9 | – | – | – | – |
| CNCc1cn(-c2ccccc2)nc1C1=CC[C@H]2[C@@H]3CC=C4C[C@@H](O)CC[C@]4(C)[C@H]3CC[C@]12C | 91.6 | 82.1 | 90.5 | 81.1 | 2.11 | 3.68 | 3.86 | 6.91 |
| C[C@]12CC[C@H](O)C[C@@H]1CC[C@@H]1[C@@H]2CC[C@]2(C)[C@@H](c3nn(-c4ccccc4)cc3CO)CC[C@@H]12 | 18.5 | < 10 | < 10 | 27.8 | – | – | – | – |
| CCCCNCc1cn(-c2ccccc2)nc1C1=CC[C@H]2[C@@H]3CC=C4C[C@@H](O)CC[C@]4(C)[C@H]3CC[C@]12C | 95.1 | 92.9 | 92.6 | 93.7 | 2.63 | 1.93 | 3.37 | 3.18 |
| CC(C)NCc1cn(-c2ccccc2)nc1[C@H]1CC[C@H]2[C@@H]3CCC4C[C@@H](O)CC[C@]4(C)[C@H]3CC[C@]12C (stereo partly drawn) | 87.4 | 30.6 | 74.1 | 70.8 | 1.03 | – | 1.98 | 7.45 |
| CC(C)NCc1cn(-c2ccccc2)nc1C1=CC[C@H]2[C@@H]3CC=C4C[C@@H](O)CC[C@]4(C)[C@H]3CC[C@]12C | 94.7 | 93.3 | 92.4 | 92.1 | 7.51 | 2.87 | 3.49 | 6.36 |
